High-throughput results (PubChem)
An excerpt weighted towards active compounds, which were near 5.3% of everything screened.
T cruzi repl – T. cruzi replication inhibition | inhibition, % (concentration not given with the values) | AID 1885 | 300,000 compounds, 1.4% hits | T. cruzi beta-gal in NIH3T3, luminescence, 90 h;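 active = mean inhibition across valid replicates above about 55%, limit read from the data; inconclusive = mean below that limit but half or more replicates reach it; inactive = mean below it, under half of replicates reach it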;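 also: signal also drops with host cell toxicity which is not excluded here; 0% = plate median of DMSO wells and 100% = zero luminescence signal; higher percent means less beta-gal luminescence so fewer parasites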
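System – NIH/3T3 host cells with β-galactosidase reporter T. cruzi · Doses – single 50 nL compound addition per well in DMSO · Reagent – 5000 T. cruzi trypomastigotes/well · Medium – Low-serum DMEM with 2% FBS · Timing – ≥90 h infection period, 3 h prior cell attachment · Evaluation – parasite load inhibition, % · Technique – GalScreen luminescence, 60 min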
Calb FLC – C. albicans growth modulation with fluconazole. C. albicans CaCi-2 + fluconazole, Alamar Blue growth, 48 h. growth inhibition, % (test concentration not listed). 300,000 compounds, 0.57% hits;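 active = growth inhibition above about 58% in most replicates, limit read from the data, passing the limit was not always enough; inconclusive = exactly half the replicates above a set limit; inactive = most replicates below a set limit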;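 also: all wells also contain fluconazole at 8 µg/ml as a sub-toxic cotreatment; 0% = median of DMSO wells and 100% = median of geldanamycin control wells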
CSC inhib – blocks cancer stem cells | cancer stem cell-like cells viability, luminescence | inhibition, % at 7.5 µM | 300,000 compounds, 1.1% hits; in the data active = inhibition above about 75%; inconclusive = no clear call, values can overlap the other calls; tested in HMLE shEcad cells
Beta cell apopt – beta cell apoptosis inhibition; INS-1E cytokine-induced death, ATP luminescence, 48 h; percent of positive-control rescue, neutral wells zero; protection from apoptosis, % (concentration not given with the values); 300,000 compounds, 0.8% hits; AID 435005;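 active = Every replicate reaches about 75%, or at least half do and their mean reaches it too, limit read from the data; inconclusive = At least half of replicates reach the limit but their mean does not; inactive = Under half of replicates reach the limit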;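 also: 0% = cytokine-treated negative control wells and 100% = positive control rescue; higher means more ATP so stronger rescue from cytokine killing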
NALP3 yeast inh – NALP3 inhibition in yeast; Yeast reconstituted NLRP3/ASC/caspase-1, beta-gal luminescence, 24 h; inhibition, % at 10 µM; 330,000 compounds, 0.39% hits; AID 2825;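 active = inhibition of 50% or more; inactive = inhibition below 50%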;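 also: plate controls were induced DMSO wells for no effect and uninduced yeast grown without galactose for full effect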
Mdm2 MdmX PPI – disrupts the human Mdm2-MdmX interaction | inhibition, % at 8 µM | AID 485346 | 330,000 compounds, 3% hits | SaOS-2 split-luciferase Mdm2/MdmX complementation, luminescence | O15151+Q00987;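 active = inhibition of at least 50% at 8 µM in the primary screen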
Target sequence (O15151 whole entry, looked up): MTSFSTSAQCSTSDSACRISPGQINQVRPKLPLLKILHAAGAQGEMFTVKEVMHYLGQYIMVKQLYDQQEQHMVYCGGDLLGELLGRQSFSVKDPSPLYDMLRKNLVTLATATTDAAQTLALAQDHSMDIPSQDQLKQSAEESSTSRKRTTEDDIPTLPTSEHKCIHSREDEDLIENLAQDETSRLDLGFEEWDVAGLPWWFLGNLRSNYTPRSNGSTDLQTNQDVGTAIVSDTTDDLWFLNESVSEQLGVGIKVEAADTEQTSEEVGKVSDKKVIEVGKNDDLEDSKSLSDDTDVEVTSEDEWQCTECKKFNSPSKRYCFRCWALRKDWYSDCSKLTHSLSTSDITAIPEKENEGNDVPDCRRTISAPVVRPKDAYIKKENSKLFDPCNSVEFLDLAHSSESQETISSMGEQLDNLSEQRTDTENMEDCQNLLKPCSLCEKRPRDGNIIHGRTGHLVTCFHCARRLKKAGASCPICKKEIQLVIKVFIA
Target sequence (Q00987 whole entry, looked up): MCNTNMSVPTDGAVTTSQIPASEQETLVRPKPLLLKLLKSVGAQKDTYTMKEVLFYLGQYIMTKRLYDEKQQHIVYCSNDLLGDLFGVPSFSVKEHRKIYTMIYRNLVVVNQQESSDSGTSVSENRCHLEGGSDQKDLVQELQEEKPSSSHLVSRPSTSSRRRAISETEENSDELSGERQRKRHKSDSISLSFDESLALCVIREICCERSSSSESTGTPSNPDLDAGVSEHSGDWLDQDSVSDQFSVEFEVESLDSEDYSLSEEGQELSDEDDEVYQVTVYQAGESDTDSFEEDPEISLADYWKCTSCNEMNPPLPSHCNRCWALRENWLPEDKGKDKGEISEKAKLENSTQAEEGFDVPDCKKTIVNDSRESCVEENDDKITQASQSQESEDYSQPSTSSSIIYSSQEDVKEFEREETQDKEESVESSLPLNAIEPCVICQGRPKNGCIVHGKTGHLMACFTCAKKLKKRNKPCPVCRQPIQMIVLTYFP
Mdm2 MdmX conf – confirmation of human Mdm2/MdmX interaction inhibitors | shares compounds with Mdm2 MdmX PPI | Mdm2-MdmX binding, luminescent assay | inhibition, % at 8 µM | 10,000 compounds, 55% hits | AID 489028; in the data active = inhibition above about 40%
Full FLuc ctr – full-length luciferase inhibition in Mdm2/MdmX counter-screen; AID 504607; shares compounds with Mdm2 MdmX PPI; 6,200 compounds, 77% hits; inhibition, % at 8 µM; SaOS-2 full-length luciferase counterscreen, luminescence;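 active = mean inhibition at 8 µM reaching about 37%, which flags the compound as non-specific, limit read from the data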;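 also: p53-null SaOS-2 cells with luciferase driven by a doxycycline-inducible promoter; compound on cells about two nights before reading with doxycycline added after day one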
Starred values were filed as active, the others as inactive; ? = inconclusive; . = no result shown.

SMILES	T cruzi repl	Calb FLC	CSC inhib	Beta cell apopt	NALP3 yeast inh	Mdm2 MdmX PPI	Mdm2 MdmX conf	Full FLuc ctr
CC(=O)NC(C)c1cc(Cl)c2ccccc2c1O (centres undefined)	.	.	13	1	8	27	.	.
Cc1ccc(NC(=O)c2cc(S(=O)(=O)N(C)C)ccc2N2CCCC2)cc1F	11	8	22	-8	25	52*	38	.
O=C(c1ccc(OCCN2CCCCC2)cc1)c1c(-c2ccc(O)cc2)sc2cc(O)ccc12	31	.	85*	-2	8	65*	31	.
CN(C)C(=O)CCc1ccc2c3c([nH]c2c1)[C@]1(CCC2CCCC2)[C@@H](C(=O)N2CCOCC2)C[C@H](CC(=O)NCc2cccc(C(F)(F)F)c2)C(=O)N1CC3	.	.	.	.	.	61*	53*	59*
CCc1ccc(C(=O)NNc2ccc(S(N)(=O)=O)cc2)cc1	-2	8	-1	1	12	7	.	.
Cc1cc2c(cc(C(=O)OCC(=O)NCc3cccs3)n2C(C)C)o1	-20	27	66	-1	22	63*	50*	77*
Cc1cccc(N2C(=O)/C(=C/c3cccnc3)SC2=S)c1	-18	-19	4	-6	2	10	.	.
COc1ccc(-c2cc(C(=O)N3CCCCCC3)no2)cc1	14	2	-1	2	35	-97	.	.
C#CC(=O)N(c1cc(OC)ccc1OC)C(C(=O)NC1CCCC1)c1cccs1 (centres undefined)	33	-2	21	6	-3	100*	100*	52*
O=C1CSC(c2ccccc2)N1c1ccc(F)cc1F (centres undefined)	-2	-1	-3	-6	-5	20	.	.
Cc1ccc(C(CNS(=O)(=O)c2ccc(F)cc2)N2CCN(C)CC2)cc1 (centres undefined)	-4	-4	.	-3	12	6	.	.
CC12CCC(C(=O)N(CCCN3CCN(Cc4ccccc4)CC3)C1=O)C2(C)C (centres undefined)	.	-2	39	3	17	15	.	.
COc1ccc(-c2cn[nH]c2-c2ccc(OCc3ccccc3)cc2O)cc1OC	18	16	43	7	6	53*	55*	43*
COc1ccc(NC(=O)CN2CCN(C3c4ccccc4-c4ccccc43)CC2)c(OC)c1	34	-14	27	10	11	94*	21	.
CCSc1nc2ccccc2n1S(=O)(=O)c1ccccc1	.	.	6	-3	14	-10	.	.
c1ccc(Nc2nc(NCc3ccco3)c3ccccc3n2)cc1	17	-4	32	81*	34	78*	2	.
COc1cccc(C(=O)Nc2c[nH]c(=O)[nH]c2=O)c1	-4	3	3	0	2	9	.	.
Cc1ccc(C)c(C(=O)CN2C(=O)c3ccccc3S2(=O)=O)c1	-4	6	-5	-5	5	68*	60*	100*
COc1ccc(-c2c/c(=N\c3nc(-c4ccccc4)c(C)s3)c3ccccc3o2)cc1O	-10	-3	80*	28	21	84*	57*	95*
CCOC(=O)c1c(S(=O)(=O)NCC(=O)NCc2ccccc2)c(C)n(C)c1C	-19	1	-10	-2	14	4	.	.
Cc1ccc(S(=O)(=O)/C(=C/Cl)NC(=O)c2ccccc2)cc1	2	-2	35	-34	11	31	.	.
Cc1cccc(N2CCN(C(=O)c3cc(S(=O)(=O)N4CCCC4)cn3C)CC2)c1C	-9	7	50	0	7	55*	58*	49*
CCCC(=O)NC(c1cccs1)c1cc(Cl)c2cccnc2c1O (centres undefined)	78*	86*	11	93*	20	82*	69*	25
COc1ccc(N(C(=O)c2ccco2)C(C(=O)NC2CCCCC2)c2cccs2)cc1OC (centres undefined)	-6	16	-18	-3	1	22	.	.
COC(=O)c1c(C(=O)OC)c(-c2ccc(C)cc2)n2c1CCC2	11	14	-1	-2	17	25	.	.
SMILES	T cruzi repl	Calb FLC	CSC inhib	Beta cell apopt	NALP3 yeast inh	Mdm2 MdmX PPI	Mdm2 MdmX conf	Full FLuc ctr
O=C(NCC(=O)N1CCN(S(=O)(=O)c2ccccc2C(F)(F)F)CC1)c1sc2ccccc2c1Cl	3	.	10	3	14	57*	33	.
COc1ccc(C2C(C#N)=C(N)Oc3c2sc2nc(C)cc(C)c32)cc1 (centres undefined)	36	16	11	12	11	46	.	.
CCS(=O)(=O)c1ccc(N=Nc2ccc(O)c3ncccc23)c(OC)c1	26	?	.	.	5	75*	69*	32
COc1cc(C(=O)Nc2ccc3nc(N4CCN(C)CC4)cc(C)c3c2)cc(OC)c1OC	30	4	-14	-4	17	53*	35	.
CN(C)S(=O)(=O)Oc1ccsc1C(=O)Nc1ccccc1Cl	18	12	33	-3	27	2	.	.
CCc1ccc(Nc2n[n+](-c3ccccc3)c(-c3ccc(N(CC)CC)cc3)s2)cc1	58*	3	34	108*	21	87*	53*	44*
CCOc1ccccc1-n1c(SCC(=O)Nc2ccccc2C(=O)O)nc2ccccc2c1=O	-5	-5	-12	-6	13	28	.	.
O=c1ncn(-c2ccccc2C(F)(F)F)c2ncccc12	-14	-5	-3	0	4	33	.	.
CN(C)CCn1c2ccccc2c2nc3ccc([N+](=O)[O-])cc3cc21	34	3	?	59	21	100*	84*	60*
O=C(CSc1nncs1)NNC(=O)c1ccccc1Br	.	.	-15	-3	8	19	.	.
Cc1ccc(NC(=O)c2cc(S(=O)(=O)N3CCc4ccccc43)cn2C)cc1C	5	-2	33	-2	2	55*	22	.
O=C(/C=C/c1ccc2ccccc2n1)N1CCN(S(=O)(=O)c2ccc(F)cc2)CC1	4	5	23	-6	10	61*	76*	35
CCCCCc1cc(=O)oc2c(C(CCN(CC)CC)c3ccc(N(C)C)cc3)c(OC)cc(OC)c12 (centres undefined)	43	-17	27	5	15	90*	25	.
Cc1ccc2cc3cc(C(=O)NCc4ccc5c(c4)OCO5)oc3nc2c1	-6	3	.	.	16	68*	28	.
O=C(Nc1nc(-c2ccc(Cl)cc2Cl)cs1)c1ccc(OCC2CCCO2)cc1 (centres undefined)	32	3	51	41	23	27	.	.
CCOCCCn1c(SCC(=O)Nc2ccc3[nH]c(=O)[nH]c3c2)nc2ccccc2c1=O	-9	-6	-17	.	-4	-11	.	.
Cc1ccc2c(C)ccc(O)c2n1	-23	-11	14	?	-20	-4	.	.
Cc1[nH]c2ccccc2c1C(c1ccccn1)c1c(C)[nH]c2ccccc12	30	2	-7	12	4	36	.	.
Cc1ccc(C)c(C(=O)COC(=O)CCCC(=O)Nc2cc(C(F)(F)F)ccc2Cl)c1	-14	-4	-6	1	8	3	.	.
